Rev-erbA mod = Rev-erb alpha (human) modulation; AID 1259318; Rev-erbα–FITC-DNA binding, fluorescence polarization, 90 min; activity, % at 10 µM; P20393; 370,000 tested, 0.79% active;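 active = activity above about 14%, limit read from the data; passing the limit was not always enough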;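 also: 0% = DMSO wells with 35 nM protein and 100% = DMSO wells with 750 nM protein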
NR2E3 ag-1 = activates human NR2E3 receptor | Q9Y5X4 | CHO-S Gal4-NCOR/VP16-NR2E3 two-hybrid, luciferase | inhibition of corepressor binding, % at 3.98 µM | 360,000 tested, 0.35% active | AID 602229;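 active = inhibition above the mean of all tested compounds plus 3 SD, cut at about 70% in these data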;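 also: 0% = DMSO with NR2E3 transfected cells and 100% = cells lacking NR2E3 construct; higher means lower luciferase signal from less NR2E3 corepressor binding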
Target sequence (Q9Y5X4 whole entry, looked up, the tested form may be a part): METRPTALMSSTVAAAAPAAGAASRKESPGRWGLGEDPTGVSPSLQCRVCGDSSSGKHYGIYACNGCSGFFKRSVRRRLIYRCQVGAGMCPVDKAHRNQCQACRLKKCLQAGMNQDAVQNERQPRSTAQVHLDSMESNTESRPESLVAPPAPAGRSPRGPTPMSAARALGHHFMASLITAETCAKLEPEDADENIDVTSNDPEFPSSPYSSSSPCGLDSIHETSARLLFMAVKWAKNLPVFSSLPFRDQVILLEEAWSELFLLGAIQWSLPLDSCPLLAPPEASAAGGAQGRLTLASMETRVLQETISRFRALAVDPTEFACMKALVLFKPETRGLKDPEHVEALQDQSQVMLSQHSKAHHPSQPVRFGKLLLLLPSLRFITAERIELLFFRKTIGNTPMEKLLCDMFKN
NR2E3 ag-2 = agonists of human nuclear receptor NR2E3. inhibition of corepressor binding, % at 4.78 µM. GST-NR2E3/biotin-RetCOR TR-FRET, 1536-well. 320,000 tested, 0.12% active. Q9Y5X4;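 active = percent inhibition above the cutoff of mean plus 3 SD of all tested compounds, set per screening campaign, cut at about 20% in these data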;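 also: 0% = DMSO wells and 100% = biotin wells as full block of FRET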
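Assay system: NR2E3–RetCOR corepressor complex. Quantity: 1.35 nM GST-NR2E3. Buffer or medium: pH 7.5 Tris-based buffer. Reagent: biotinylated RetCOR corepressor at 7 nM final. Schedule: 5 h at 4 °C. Detection: TR-FRET, emission read at 617 and 671 nm. Replicates: one well per compound, singlicate testing.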
MC4R antag cAMP = blocks human MC4R cAMP signaling | P32245 | MC4R-expressing cells, MTII-stimulated cAMP, LANCE TR-FRET | inhibition, % at 6.5 µM | 360,000 tested, 0.48% active | AID 540295;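 active = inhibition above its plate's cutoff, the mean of tested wells on that plate plus 3 SD, cut at about 29% in these data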;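 also: 0% = Melanotan II alone and 100% = Melanotan II plus saturating MCL0020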
Target sequence (P32245 whole entry, looked up): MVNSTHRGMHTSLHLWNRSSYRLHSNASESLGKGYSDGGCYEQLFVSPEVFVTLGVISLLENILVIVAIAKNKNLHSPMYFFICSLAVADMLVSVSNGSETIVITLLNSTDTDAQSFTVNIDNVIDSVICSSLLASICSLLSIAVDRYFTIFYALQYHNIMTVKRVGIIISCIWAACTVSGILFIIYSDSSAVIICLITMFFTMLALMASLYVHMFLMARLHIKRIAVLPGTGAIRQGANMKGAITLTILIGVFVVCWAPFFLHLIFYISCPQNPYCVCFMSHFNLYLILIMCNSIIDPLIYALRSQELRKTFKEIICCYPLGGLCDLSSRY
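Material – human MC4R-expressing U2OS cells · Repeats – no replicates · Detection – TR-FRET with Eu-cAMP and labeled anti-cAMP, 671 nm · Times – compound 30 min, challenge 1 h, detection 1 h · Compound – single nominal compound dose of 6.5 µM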
MC4R ag barr = human MC4R agonism via beta-arrestin. 360,000 tested, 0.98% active. U2OS MC4R beta-arrestin complementation, luminescence; percent of melanotan II response, DMSO zero. P32245. activation, % at 8.9 µM;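 active = activation above a per-plate cutoff, the mean activation of sample wells on that plate plus 3 SD, cut at about 8% in these data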
PG9 binder = PG9 antibody binding by small molecule; TR-FRET gp120-PG9 antibody binding; inhibition, % at 6.7 µM; 360,000 tested, 0.43% active; AID 624416; in the data active = inhibition above about 8.5%
Rev-erbA confirm = Rev-erb alpha (human) modulation, hit confirmation; activation, % at 25 µM; 3,000 tested, 61% active; Rev-erb alpha FITC-DNA binding, fluorescence polarization, 90 min; shares compounds with Rev-erbA mod;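 active = activation at or above a set limit, or at least 3 SD above the negative control mean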;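 also: 0% = 35 nM protein with DMSO and 100% = 750 nM protein high control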
RORg counter = RORgamma DNA-binding activity, dose-response counter-screen; shares compounds with Rev-erbA mod; purified RORgamma protein-FITC-DNA binding, fluorescence polarization; IC50, µM; 910 tested, 8% active;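 active = Compounds whose fitted half-maximal concentration for disrupting protein-DNA binding is below 10 micromolar; the record names Rev-erb in its text, so the target is in doubt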
An asterisk follows results filed as active; i = inactive; / = no result given. Rows were chosen to be rich in hits. Some 2.7% of all compounds tested hit in one or more screens of this group.

SMILES | Rev-erbA mod | NR2E3 ag-1 | NR2E3 ag-2 | MC4R antag cAMP | MC4R ag barr | PG9 binder | Rev-erbA confirm | RORg counter
CC(=O)Nc1ccc(N2C(=O)c3cccc4c(O)ccc(c34)C2=O)cc1 | 29* | -33 | -5 | 5 | -1 | -7 | 40* | 1.2*
Cc1n[nH]c(C)c1N1C(=O)c2cccc3c(N4CCCCCC4)ccc(c23)C1=O | 94* | 17 | 3 | 9 | 0 | -3 | 90* | >40
Cn1c(/C(C#N)=C(\O)c2ccc(Cl)s2)nc2ccccc21 | 50* | -57 | 0 | 6 | -2 | 7 | 12 | /
Cc1nn(Cc2ccc(Cl)cc2Cl)c(C)c1NC(=O)c1sc2ccccc2c1Cl | 2 | -6 | 0 | 0 | -1 | -1 | / | /
CCN(CC)c1ccc(/C=C(\C#N)C(N)=S)cc1 | 76* | -32 | -1 | -10 | -4 | -9 | 64* | >40
COc1cccc(NC(=O)C2CSC3(C)CCC(=O)N23)c1 (centres undefined) | 0 | -13 | 2 | -2 | -2 | -1 | / | /
Cc1nnc(SCC(=O)Nc2cc(S(=O)(=O)N3CCCC3)ccc2Cl)n1C1CC1 | -3 | -16 | 6 | 3 | 0 | 0 | / | /
CNc1c2cccc(C)c2nc2c(C(=O)NCCN(C)C)cccc12 | 15* | 35 | / | -4 | -1 | -2 | 8 | /
Cc1cc2cc(CN(Cc3ccco3)C(=O)C3CCCCC3)c(=O)[nH]c2cc1C | 43* | -13 | -1 | 13 | 0 | 1 | 44* | /
Cc1nnc(SCC(=O)NCCc2ccccc2)s1 | -1 | 21 | 5 | -4 | 0 | 4 | / | /
O=C(CNC(=O)c1ccccc1F)NCc1ccncc1 | -8 | -12 | / | 11 | 0 | 0 | / | /
N#Cc1c(-c2ccccc2)cc(-c2ccccc2)nc1SCc1nnc(-c2ccccc2)o1 | 50* | -9 | 2 | 14 | 0 | 0 | 24* | /
CC(C)CC1NC(=O)c2cc3ccccc3cc2-n2c1nc1ccc(Cl)cc1c2=O (centres undefined) | 16* | 2 | / | 11 | 1 | 0 | 1 | /
Cc1nn2c(N)c(-c3ccccc3)cnc2c1-c1ccccc1 | 19* | -66 | 1 | -4 | 4 | 4 | 3 | /
Cc1cccc(-n2nc3c(c2NC(=O)c2ccc(S(=O)(=O)N4CCOCC4)cc2)CSC3)c1C | -4 | -14 | / | 4 | -2 | -4 | / | /
CCCCN(C)C(=O)CCCc1c[nH]c2ccccc12 | -3 | -32 | 0 | 3 | -1 | -1 | / | /
COCCCNC(=O)c1ccc2c(=O)n(Cc3ccc(Cl)cc3)c(=S)[nH]c2c1 | 0 | -7 | -1 | 6 | -1 | 0 | / | /
O=C(CN1CCC(C(O)(c2ccccc2)c2ccccc2)CC1)Nc1ccccc1 | -2 | -9 | -6 | 4 | 0 | -2 | / | /
Cc1cc2oc(C(=O)Nc3ccc(S(=O)(=O)Nc4ncccn4)cc3)c(C)c2cc1Cl | 22* | 5 | / | 4 | 1 | 0 | -4 | /
Cc1ccc2c(c1C)NC(=O)CC(c1ccccc1O)=N2 | 204* | -31 | 0 | 10 | 3 | 7 | 140* | >40
Cn1cc(S(=O)(=O)c2ccccc2)n(C)c1=O | -4 | -2 | 2 | 6 | -2 | 0 | / | /
COc1cc(/C=N/Nc2nc(=O)[nH]nc2C)cc([N+](=O)[O-])c1O | 4 | -4 | -5 | -20 | -3 | -12 | / | /
O=C(O)C1Cc2c([nH]c3ccccc23)C(c2ccc3c(c2)OCO3)N1 (centres undefined) | -3 | -7 | 3 | 1 | -1 | -1 | / | /
Cc1cccc(NC(=O)c2cc(NC(=O)c3ccco3)ccc2N2CCCCC2)c1 | 10 | -5 | 3 | 6 | 2 | / | / | /
O=C(CCCCn1c(=O)c2ccccc2n(Cc2ccccc2F)c1=O)NC1CCN(Cc2ccccc2)CC1 | 1 | -20 | 1 | 8 | 0 | 0 | / | /
SMILES | Rev-erbA mod | NR2E3 ag-1 | NR2E3 ag-2 | MC4R antag cAMP | MC4R ag barr | PG9 binder | Rev-erbA confirm | RORg counter
Cc1ccc(C(C)C)c(OCc2ccc(-c3nnco3)cc2)c1 | 0 | -59 | 4 | 5 | 2 | 1 | / | /
COc1ccc(C(=O)NCc2ccc(-c3nc4ccccc4s3)cc2)cc1 | 1 | -66 | -1 | 4 | 1 | -1 | / | /
C[C@@H]1NS(=O)(=O)[C@H]2C[C@@H]3C=C[C@]2(O3)[C@H]1OC(=O)c1ccccc1Br | 4 | -17 | 3 | 1 | 0 | -2 | / | /
CCN1C(=O)[C@H]2[C@@H](c3ccc(C(F)(F)F)cc3)N[C@]3(CCCN(Cc4ccc(Cl)cc4)C3=O)[C@H]2C1=O | -3 | 8 | / | 4 | -2 | -2 | / | /
CCOC(=O)c1c(NC(=O)CSc2nc(C)cc(C)c2C#N)sc(C(C)=O)c1C | 35* | -40 | 1 | 15 | 0 | 2 | 17* | /
COc1cccc(C(=O)Nc2nnc(S(=O)(=O)Nc3cccc(C)c3)s2)c1 | -3 | 30 | 2 | 9 | 1 | 1 | / | /
Cc1cc(C)cc(Nc2nc3c(S(=O)(=O)c4ccccc4)nnn3c3ccccc23)c1 | 52* | 10 | -3 | 6 | -1 | -1 | 2 | /
O=C(Oc1cccc(-n2cnnn2)c1)C1CCCCC1 | 2 | -8 | 0 | -1 | 0 | -1 | / | /
COc1cc(C(=O)Nc2nc(-c3ccc(Cl)cc3)c(C)s2)ccc1OCC(=O)Nc1ccc(F)cc1 | 122* | -26 | -2 | 11 | 5 | 0 | 125* | >40
O=[N+]([O-])c1ccc(N/N=C/c2sc(N3CCOCC3)nc2-c2ccccc2)c(S(=O)(=O)Nc2ccccc2Cl)c1 | 24* | -20 | / | 7 | -1 | 0 | 2 | /
Cc1nc(NC(=O)COC(=O)/C=C/c2ccco2)c(Cl)cc1Cl | 0 | -42 | 6 | 1 | -1 | -2 | / | /
COC(=O)Cn1c(=NC(=O)c2nc3ccccc3s2)sc2cc(S(C)(=O)=O)ccc21 | 78* | / | 0 | / | / | -2 | 59* | 1*
CCCC(=O)Nc1ccc(-c2nc3cc(C)c(C)cc3o2)c(O)c1 | 17* | -46 | 0 | 20 | 2 | 0 | 6 | /
CCOC(=O)C(NC(=O)c1ccccc1)(Nc1cc(C)on1)C(F)(F)F (centres undefined) | -3 | -24 | 0 | -2 | -1 | 0 | / | /
N#Cc1ccc(-c2cccnc2)nc1SCC(=O)Nc1sc2c(c1C#N)CCC2 | -14 | -5 | -2 | 13 | 7 | / | / | /
CC1CN(C(=O)/C=C/c2ccccc2[N+](=O)[O-])CC(C)O1 (centres undefined) | 18* | -19 | 2 | 0 | -1 | -1 | -4 | /
O=C(NCc1ccco1)c1ccc(Cn2c(=O)c3ccccc3n(Cc3cccc(F)c3)c2=O)cc1 | 53* | -1 | 8 | 2 | -1 | -1 | 37* | i

Compound activity: PubChem, several laboratories
